In general, viability refers to a read-out of living cells in per cent, often relative to untreated cells. The inhibition is the change of the read-out against control, counted positive when it falls.

The source made the active and inactive calls.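 The calls were made as follows, unless noted: active = viability at or under a set limit in both replicates, limit being median viability minus 3 SD (cut at about 48% in these data, passing the limit was not always enough); inconclusive = at or under the limit in just one replicate; inactive = at or above the limit in both replicates.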

The record followed here is PubChem BioAssay.

The nature of experiment [1]: reduced viability of SK-BR-3 breast cancer cells – cell-based, 24 h, human, pilot screen (AID 572;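 active = viability at or below 10% of carrier control in both of two separate runs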;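 also: compound exposure lasted between 18 and 24 h rather than exactly 24 h; 100% = carrier-treated control wells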). Conditions: SK-BR-3 viability, CellTiter-Glo luminescence, at 10 µM, stronger effect = lower value.
Experiment [2] is described as follows: HUVEC growth inhibition – cell-based, human, primary screen (AID 575;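 active = viability at or below 30% in both replicate assays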;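 also: 100% = median of untreated cell wells with 0.1% DMSO on each plate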). To be noted: HUVEC proliferation, CellTiter-Glo luminescence, 72 h; at 10 µM; stronger effect = lower value. An outline of the steps: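 Test system: primary human umbilical vein endothelial cells. Quantity: 1250 cells/well. Compound: single 10 µM dose, 0.1% DMSO, from 5x medium stock. Timing: 72 h treatment at 37 °C. Detection: ATP-based CellTiter-Glo luminescent read. Benchmarks: vehicle and MePR control wells. Format: 384-well plates coated with collagen.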
(Cellular ATP, detected with luciferase, serves as a proxy for viable cell number.)

A short description of experiment [3]: H69AR cell proliferation blockers – human, duplicate replicates, primary screen (AID 580).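 Also: 100% = mean luminescence of untreated wells and 0% = no signal.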 To be noted: H69AR lung tumor cells viability, ATP luminescence, 72 h; at 10 µM; stronger effect = lower value.
Experiment [4] is described as follows: MRP1 drug-resistance reversers in H69AR cells – cell-based, doxorubicin co-treatment, pilot screen (AID 601;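 active = viability loss from added drug above about 55%, and viability with drug at most 40%, in both replicates, limit read from the data, passing the limit was not always enough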). Conditions: CellTiter-Glo, 72 h, at 10 µM; for differential viability (reversal): stronger effect = higher value.
Experiment [5] in a line: yeast transport mutant growth inhibition pilot in 384-well plates, post-Golgi transport modulator project (AID 636; in the data active = inhibition above about 31%). To be noted: absorbance 615 nm, about 18 h, stronger effect = higher value.
Experiment [6] is described as follows: growth suppression of yeast trafficking mutant, preliminary HTS, modulators of trafficking downstream of Golgi apparatus project, 1536-format plate, OD 615 nm (AID 637; in the data active = inhibition above about 30%). Conditions: yeast transport mutant growth, absorbance 615 nm, 18 h; stronger effect = higher value.
Setting [7] is: H69AR cells + 2 uM doxorubicin, measured here: viability with 2 uM doxorubicin, stronger effect = lower value.
[8] abbreviates: H69AR cells, compound alone cytotoxicity.

Regarding `Cc1ccc2nc(/C(C#N)=N/O)[nH]c2c1`, the viability in experiment [1] was 115% (inactive); in experiment [2] it was 84.9% (inactive); in experiment [3] it was 78.2% (inactive); in experiment [4] (setting [7]), 80.3%; in experiment [4] (setting [8]) it was 78.2%. The differential viability (reversal) in experiment [4] (H69AR cells + 2 uM doxorubicin) is -2.1% (inactive). Further, the figures for the inhibition in experiment [5] and in experiment [6] were -4.53% (inactive) and 0% (inactive), respectively.

Turning to `O=C(c1cnn2c(C(F)F)cc(-c3ccccc3)nc12)N1CCN2CCCC2C1` (configuration not stated), the viability is 103% (inactive) in experiment [1]; 103% (inactive) in experiment [2]; 79.1% (inactive) in experiment [3]; 80.8% in experiment [4] (setting [7]); 79.1% in experiment [4] (setting [8]). Also, the differential viability (reversal) in experiment [4] (H69AR cells + 2 uM doxorubicin) was -1.71% (inactive). The inhibition in experiment [5] was -4.79% (inactive); in experiment [6], 1.82% (inactive).

`Cc1ccc(O)c(-c2cc(C(=O)Nc3ccc(S(=O)(=O)N4CC(C)OC(C)C4)cc3)[nH]n2)c1` (configuration not stated): the viability in experiment [1] is 92% (inactive); in experiment [2] it was 56.7% (inactive); in experiment [3] it was 34.8% (active); in experiment [4] (setting [7]) it was 43.5%; in experiment [4] (setting [8]), 34.8%. The differential viability (reversal) in experiment [4] (H69AR cells + 2 uM doxorubicin) was -8.67% (inactive). In addition, the results for the inhibition in experiment [5] and in experiment [6] were -11.1% (inactive) and -1.59% (inactive), respectively.

On to `O=C(Cc1nc2ccccc2s1)c1ccc(O)cc1O`, for which the viability in experiment [1] is 100% (inactive); in experiment [2], 87.3% (inactive); in experiment [3], 90.8% (inactive); in experiment [4] (setting [7]), 86%; in experiment [4] (setting [8]), 90.8%. The differential viability (reversal) in experiment [4] (H69AR cells + 2 uM doxorubicin) was 4.72% (inactive). Also, the inhibition in experiment [5] was -4.53% (inactive); in experiment [6], -0.18% (inactive).

Consider `CC1CCCCC1NC(=O)COc1ccc(-n2cnnn2)cc1` (configuration not stated), for which the viability in experiment [1] was 100% (inactive); in experiment [2] it was 103% (inactive); in experiment [3] it was 101% (inactive); in experiment [4] (setting [7]), 101%; in experiment [4] (setting [8]), 101%. In experiment [4] (H69AR cells + 2 uM doxorubicin), the differential viability (reversal) was -0.38% (inactive). Besides, the figures for the inhibition in experiment [5] and in experiment [6] were 0% (inactive) and 0.73% (inactive), respectively.

As to `CC(C)OC(=O)C(C)(C)Oc1ccc(C(=O)c2ccc(Cl)cc2)cc1`, the viability is 88% (inactive) in experiment [1]; 90.1% (inactive) in experiment [2]; 103% (inactive) in experiment [3]; 94.5% in experiment [4] (setting [7]); 103% in experiment [4] (setting [8]). Further, the differential viability (reversal) in experiment [4] (H69AR cells + 2 uM doxorubicin) is 8.95% (inactive). Further, the values for the inhibition in experiment [5] and in experiment [6] were 0.78% (inactive) and -7.67% (inactive), respectively.

With `COc1ccc(CNc2nc3nc(C)c(Cl)c(C)n3n2)cc1OC`, the viability in experiment [1] is 97% (inactive); in experiment [2], 104% (inactive); in experiment [3], 92.6% (inactive); in experiment [4] (setting [7]), 89.4%; in experiment [4] (setting [8]), 92.6%. For the same compound, the differential viability (reversal) in experiment [4] (H69AR cells + 2 uM doxorubicin) is 3.22% (inactive). The inhibition in experiment [5] was -6.35% (inactive); in experiment [6], -6.73% (inactive).

Consider `CC(=O)[C@@]1(O)CC[C@H]2[C@@H]3C[C@H](C)C4=CC(=O)C=C[C@]4(C)[C@@]3(F)[C@@H](O)C[C@@]21C`, for which the viability was 100% (inactive) in experiment [1]; 92.3% (inactive) in experiment [2]; 93.2% (inactive) in experiment [3]; 103% in experiment [4] (setting [7]); 93.2% in experiment [4] (setting [8]). The differential viability (reversal) in experiment [4] (H69AR cells + 2 uM doxorubicin) was -9.97% (inactive). Also, the inhibition was -0.91% (inactive) in experiment [5] and 7.83% (inactive) in experiment [6].

On to `COCCSc1nnc(NC(=O)CSCc2ccccc2)s1`, for which the viability was 102% (inactive) in experiment [1]; 103% (inactive) in experiment [2]; 93.1% (inactive) in experiment [3]; 86.3% in experiment [4] (setting [7]); 93.1% in experiment [4] (setting [8]). Moreover, the differential viability (reversal) in experiment [4] (H69AR cells + 2 uM doxorubicin) was 6.87% (inactive). The inhibition in experiment [5] was -11% (inactive); in experiment [6] it was 0.97% (inactive).

Take `CCN1CCN(c2nc3c(c(=O)n(C)c(=O)n3C)n2CCSc2ncccn2)CC1`: the viability in experiment [1] was 116% (inactive); in experiment [2], 91.7% (inactive); in experiment [3] it was 94.8% (inactive); in experiment [4] (setting [7]), 87.8%; in experiment [4] (setting [8]) it was 94.8%. For the same compound, the differential viability (reversal) in experiment [4] (H69AR cells + 2 uM doxorubicin) is 7% (inactive). Also, the inhibition was -5.07% (inactive) in experiment [5] and -9.68% (inactive) in experiment [6].

In the case of `CCOC(=O)c1[nH]c2cc(OC)c(OC)cc2c1NC(=O)C(C)N1CCN(Cc2ccccc2)CC1` (configuration not stated), the viability was 73% (inactive) in experiment [1]; 51.3% (inactive) in experiment [2]; 59.2% (inactive) in experiment [3]; 66.1% in experiment [4] (setting [7]); 59.2% in experiment [4] (setting [8]). The differential viability (reversal) in experiment [4] (H69AR cells + 2 uM doxorubicin) is -6.81% (inactive). Also, the inhibition in experiment [5] is -4.59% (inactive); in experiment [6] it was -5.09% (inactive).

For `CC(C)CC1NC(=O)N(CC(=O)N2CCN(S(=O)(=O)c3ccc(Cl)cc3)CC2)C1=O` (configuration not stated), the viability is 97% (inactive) in experiment [1]; 91.7% (inactive) in experiment [2]; 96.4% (inactive) in experiment [3]; 116% in experiment [4] (setting [7]); 96.4% in experiment [4] (setting [8]). For the same compound, the differential viability (reversal) in experiment [4] (H69AR cells + 2 uM doxorubicin) is -19.2% (inactive). The inhibition is 0% (inactive) in experiment [5] and 5.83% (inactive) in experiment [6].

Regarding `O=C(c1ccccc1-c1nc(-c2ccccc2)no1)N1CCCC1`, the viability in experiment [1] is 105% (inactive); in experiment [2] it was 120% (inactive); in experiment [3] it was 90.9% (inactive); in experiment [4] (setting [7]), 81.6%; in experiment [4] (setting [8]), 90.9%. Besides, in experiment [4] (H69AR cells + 2 uM doxorubicin), the differential viability (reversal) was 9.27% (inactive). Besides, the inhibition was -5.07% (inactive) in experiment [5] and -3.23% (inactive) in experiment [6].

In the case of `NC(N)=NC(N)=NCCc1ccccc1`, the viability in experiment [1] is 103% (inactive); in experiment [2] it was 104% (inactive); in experiment [3] it was 99.4% (inactive); in experiment [4] (setting [7]) it was 99.6%; in experiment [4] (setting [8]), 99.4%. Further, in experiment [4] (H69AR cells + 2 uM doxorubicin), the differential viability (reversal) was -0.22% (inactive). In addition, the figures for the inhibition in experiment [5] and in experiment [6] were 0.65% (inactive) and -0.67% (inactive), respectively.
